# Hits are enriched below; roughly 2.6% of the tested compounds scored in any of these assays.
# PRMT1 inh: blocks human protein arginine methyltransferase 1; recombinant PRMT1, activity-based probe fluorescence polarization; inhibition, % at 2.79 µM; 370,000 compounds, 1.3% hits;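 active = inhibition above about 21% made by adding two undisclosed values, limit read from the data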
# mABHD4 FP: inhibits mouse alpha/beta hydrolase domain 4; Q8VD66; purified mABHD4, FP-Rh probe fluorescence polarization; inhibition, % at 8.92 µM; 370,000 compounds, 0.54% hits;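 active = inhibition exceeding the mean over every tested compound plus 3 SD, cut at about 30% in these data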
#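 Test system: mABHD4 protein | Buffer or medium: HEPES pH 7.0 buffer, 150 mM NaCl, 0.01% Pluronic F-127 | Probe or stimulus: FP-Rh fluorescent activity-based probe, added after compound pre-incubation | Timing: Pre-incubation 45 min, probe exposure 60 min, at 25 °C | Technique: Fluorescence polarization, excitation 525 nm, emission 598 nm, BODIPY TMR filters | Repeats: Single well per compound (singlicate)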
# TCR-CD3 inh: inhibitors of human TCR-CD3 interaction; TAMRA-labeled TCR probe fluorescence, biochemical; inhibition, % at 9.4 µM; 360,000 compounds, 0.37% hits; AID 651800; in the data active = inhibition above about 19%;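 note: recombinant mutant TCR 2C K166C tagged with TAMRA read by polarization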
# SIAE inh: inhibitors of human sialic acid acetylesterase SIAE; Q9HAT2; 370,000 compounds, 0.69% hits; inhibition, % at 9.66 µM; SIAE FP-Rh probe binding, fluorescence polarization;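 active = inhibition above a cutoff: mean of compounds within the control limits plus 3 SD of those, cut at about 17% in these data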
# HTRA1 inhibitor: blocks human HTRA1 serine peptidase | inhibition, % at 5.96 µM | recombinant HTRA1, FP-rhodamine activity-based probe, fluorescence polarization | Q92743 | 340,000 compounds, 0.5% hits; in the data active = inhibition above about 36%
# Target sequence (Q92743 whole entry, looked up): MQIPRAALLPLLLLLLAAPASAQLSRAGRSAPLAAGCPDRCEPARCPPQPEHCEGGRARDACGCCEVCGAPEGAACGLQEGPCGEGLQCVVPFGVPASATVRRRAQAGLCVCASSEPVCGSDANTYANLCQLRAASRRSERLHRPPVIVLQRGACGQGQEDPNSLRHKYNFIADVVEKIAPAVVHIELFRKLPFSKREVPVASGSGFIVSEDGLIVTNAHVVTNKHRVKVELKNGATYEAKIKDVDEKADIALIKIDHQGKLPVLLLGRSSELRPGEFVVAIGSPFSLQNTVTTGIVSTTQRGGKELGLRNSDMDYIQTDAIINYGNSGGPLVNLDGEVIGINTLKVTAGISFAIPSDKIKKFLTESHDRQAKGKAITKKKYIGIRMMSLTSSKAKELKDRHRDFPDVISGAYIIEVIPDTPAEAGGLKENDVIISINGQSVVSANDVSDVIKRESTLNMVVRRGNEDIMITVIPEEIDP
# HTRA1 conf: HTRA1 (human) inhibition, confirmation | recombinant HTRA1, FP-rhodamine activity-based probe, fluorescence polarization | AID 540248 | shares compounds with HTRA1 inhibitor | 1,600 compounds, 66% hits | inhibition, % at 5.96 µM;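 active = mean inhibition over three repeats above a set limit taken from the earlier primary screen, cut at about 37% in these data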;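 note: inhibitors block probe binding so polarization drops and inhibition rises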
# Hits are given with their value; – = inactive; · = not tested or not shown.
SMILES,PRMT1 inh,mABHD4 FP,TCR-CD3 inh,SIAE inh,HTRA1 inhibitor,HTRA1 conf
CC(=NNc1ccc2ccccc2n1)c1ccccn1,–,–,–,–,·,·
Oc1c(C(c2ccccn2)N2CCCCC2)cc(Cl)c2cccnc12 (stereo unspecified),–,–,–,–,52.6,54.8
Oc1ccc(N=Cc2ccc(O)c(O)c2)cc1,·,·,·,·,57.4,51.7
O=C(O)C1Nc2c(Cl)cc(Cl)c(Cl)c2C2C=CCC12 (stereo unspecified),–,–,–,–,42.4,38.0
Cc1ccc(C(=O)COC(=O)CNC(=O)COc2ccccc2C)cc1C,–,–,–,–,–,·
CCOc1ccc(N=Cc2ccc(N(C)C)cc2)c(O)c1,·,·,·,·,56.7,57.0
Cc1cc(O)c(Oc2cc(C)cc(O)c2O)c(O)c1,38,–,–,–,64,81
O=c1[nH]cnc2c1nnn2C1OC(CO)C(O)C1O (stereo unspecified),–,–,–,–,·,·
COc1ccc(Sc2nc(-c3ccccn3)ncc2OC)cc1,–,–,–,–,61.8,54.1
OCCN(CCO)c1ccc(C(c2ccccc2Cl)c2ccc(N(CCO)CCO)cc2Cl)c(Cl)c1,·,·,·,·,43.7,60.9
Cc1ccsc1C=Nc1ccc(O)cc1,·,·,·,·,51.4,–
Cc1ccsc1/C=N/N=C/c1sccc1C,–,–,–,–,–,·
CCOc1cc(N2CCOCC2)c(OCC)cc1NC(=O)CSc1ccccc1C(=O)O,–,–,–,–,–,·
CCN1C(=O)[C@H]2[C@H]3CN=C(SCc4ccccc4)N3[C@@](CC)(C(=O)OC)[C@H]2C1=O,–,–,–,–,–,·
Cc1nn(-c2ccc(F)cc2)c2nc(N)c(C#N)c(-c3ccc(O)c(O)c3)c12,–,–,–,–,59,62
CCCC(=O)NC(c1ccccc1Cl)c1ccc2cccnc2c1O (stereo unspecified),–,–,–,–,37.8,39.8
Cc1ccc2c(c1)c1c3n2CCN(C(=O)CN2CCN(C)CC2)C3CCC1 (stereo unspecified),–,–,–,–,–,·
Nc1cccc(Nc2nc(OC(C(F)(F)F)C(F)(F)F)nc(OC(C(F)(F)F)C(F)(F)F)n2)c1,–,–,–,–,37.8,–
Cc1cc(C)c2nc(NNC(=O)c3ccc(S(=O)(=O)N4CC(C)CC(C)C4)cc3)sc2c1 (stereo unspecified),–,–,–,–,54,61
Cc1cccc2sc(NNC(=O)c3ccc(S(=O)(=O)N4CC(C)CC(C)C4)cc3)nc12 (stereo unspecified),–,–,–,–,60,41
CCCCC(=O)NC(c1ccc(Cl)cc1Cl)c1ccc2cccnc2c1O (stereo unspecified),–,–,–,–,47.8,76.2
O=C1CSC(=S)N1N=Cc1c[nH]c2ccc(Br)cc12,–,–,–,–,55.6,59.9
C=CCN1CCc2c(cc(O)c(O)c2Cl)C(c2ccccc2)C1 (stereo unspecified),–,–,–,–,43,70
Cc1ccc(C2Nc3ccc4ccccc4c3C3=C2C(=O)CC(C)(C)C3)o1 (stereo unspecified),·,·,·,·,–,·
O=C1CSc2ccc(S(=O)(=O)NCc3ccc(Cl)cc3)cc2N1,–,–,–,–,–,·
SMILES,PRMT1 inh,mABHD4 FP,TCR-CD3 inh,SIAE inh,HTRA1 inhibitor,HTRA1 conf
Cn1nnnc1N=N/C(=N/Nc1ccccc1)c1ccccc1,–,–,–,–,42.2,–
COc1ccc(N2CCN(C(=O)CN3C(=O)NC4(CCCCC4C)C3=O)CC2)cc1 (stereo unspecified),–,–,–,–,–,·
COc1ccc2nc(NN=C(C)c3ccccn3)cc(C)c2c1,–,–,–,–,55.4,66.7
CN(C)c1ccc(NC(=O)c2cccc(C(=O)Nc3ccc(N(C)C)cc3)n2)cc1,–,–,–,–,44.1,64.9
O=C1C=C(N2CCN(c3ccccn3)CC2)C(=O)c2c(O)ccc(O)c21,–,–,–,–,38.0,49.5
O=C(CN1CCc2ccccc2C1)Nc1ccccc1C(=O)NC1CC1,–,–,–,–,–,·
COc1ccc(N=Nc2ccc(O)c3ncccc23)cc1,–,–,–,–,44.0,62.5
O=C(COc1ccccc1)NC1=NCCS1,–,–,–,–,–,·
COc1ccccc1Nc1nc(-c2cccs2)cs1,–,–,–,–,–,·
Cc1ccccc1N=Nc1ccc(O)c2ncccc12,–,–,–,–,37.2,65.0
CC(C)(C)n1cnc2cc(NCc3ccccc3O)ccc21,–,–,–,–,46,–
CCCCOc1ccc(C(=O)NCC(=O)N2CCN(C(=O)c3ccco3)CC2)cc1,–,–,–,–,–,·
CCc1ccc[n+](-c2[nH]c(=O)sc2/C=N/N=C(\N)[O-])c1,–,–,–,–,–,·
C[C@@H]1CN([C@H](C)CO)C(=O)CCCn2nncc2CO[C@H]1CN(C)C(=O)Nc1ccc2c(c1)OCCO2,–,–,–,–,·,·
Cc1ccc(Nc2nc(-c3sc(N)nc3C)cs2)cc1,–,–,–,–,50,–
O=C(CSc1nnc(CNc2ccc(Cl)cc2)o1)Nc1nc2c(s1)CCCC2,–,–,–,–,38.5,–
Cc1cc2c(cn1)C(CCC#N)(CCC#N)c1ccccc1-2,–,–,–,–,–,·
NC[C@@H]1O[C@H](C23CC4CC(CC(C4)C2)C3)Cc2c1ccc(O)c2O,–,–,–,–,60.3,73.2
COc1cccc(CNC(=O)CCCC(=O)NC(C)CCc2ccccc2)c1 (stereo unspecified),–,–,–,–,–,·
CN(CCc1ccccc1)C(=O)c1cc2ccccn2n1,–,–,·,–,·,·
NC(=S)N/N=C/c1ccc(-c2ccccc2)o1,–,–,–,–,–,·
Cc1cc(C(=O)COC(=O)c2ccc[nH]c2=O)c(C)n1-c1ccccc1,–,–,–,–,–,·
C/C(CC(=O)Nc1ccc2ccccc2c1)=N\NC(=O)c1ccc(O)c(O)c1,–,–,–,–,68.6,84.0
O=C1NC(=S)SC1=Cc1ccccc1Cl,–,–,–,–,–,·
Cc1ccc(C(=O)NCCc2cccc(Cl)c2)cc1[N+](=O)[O-],–,–,–,–,–,·
SMILES,PRMT1 inh,mABHD4 FP,TCR-CD3 inh,SIAE inh,HTRA1 inhibitor,HTRA1 conf
COc1cc([N+](=O)[O-])ccc1NC(=O)NNC(=O)c1sccc1C,–,–,–,–,–,·
CCn1c(C)nc2cc(C(=O)N/N=C(\C)c3ccc(OC)cc3O)ccc21,–,–,–,–,40.0,–
NC(=O)c1ncn([C@@H]2O[C@H](C(=O)N[C@H](Cc3ccccc3)C(=O)N3CCN(c4ccc(Cl)cn4)CC3)[C@@H](O)[C@H]2O)n1,–,–,–,–,·,·
COCCNC(=O)CSc1n[nH]c(=O)n1CCc1ccccc1,–,–,–,–,–,·
CS(=O)(=O)c1ccc(C(=O)CN2C(=O)NC3(CCCc4ccccc43)C2=O)cc1 (stereo unspecified),–,–,–,–,–,·
Cc1cc(C)c2nc(NNC(=O)c3ccc(S(=O)(=O)N4CCCC(C)C4)cc3)sc2c1 (stereo unspecified),–,–,–,–,51,54

# Screens deposited in PubChem BioAssay by The Scripps Research Institute Molecular Screening Center.
